B1: Osa-1-4 twister ribozyme (parent)
chain: CCGCCUAACACUGCCAAUGCCGGUCCCAAGCCCGGAUAAAAGUGGAGGGGGCGG

Variants of: B1
Assay: self-cleavage, relative activity (ratio to wild type); higher = more cleavage; co-transcriptional
Outline: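 A DNA template for a 54-nucleotide Oryza sativa twister ribozyme was synthesised with 97 % wild-type base and 1 % of each other base at the 48 positions downstream of the cleavage site. It was transcribed in vitro for 2 h at 37 °C, allowing co-transcriptional self-cleavage, then reverse-transcribed with a template-switching oligonucleotide, PCR-amplified and deep-sequenced. Cleavage status was scored from reads with or without upstream sequence. Relative activity is fraction cleaved normalised to wild type.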
With CCGCCUAACACUGCCAAUGCCGCUCCCAAGCCCGGAUAAAAGUGGAGGGGACGG the self-cleavage was 0.05. In the case of CCGCCUAACACUGCCAAUGCCGCUCCCAAGCCCGGAUAAAAGUGGAGGGGCCGG, the self-cleavage is reported as 0.03. For CCGCCUAACACUGCCAAUGCCGCUCCCAAGCCCGGAUAAAAGUGGAGGGGUCGG, the self-cleavage was 0.03. Work on CCGCCUAACACUGCCAAUGCCGCUCCCAAGCCCGGAUAAAAGUGGAGGGGGCAG yielded a self-cleavage of 0.04. CCGCCUAACACUGCCAAUGCCGCUCCCAAGCCCGGAUAAAAGUGGAGGGGGCCG gave a self-cleavage of 0.02. With CCGCCUAACACUGCCAAUGCCGCUCCCAAGCCCGGAUAAAAGUGGAGGGGGCUG the self-cleavage was 0.04. CCGCCUAACACUGCCAAUGCCGCUCCCAAGCCCGGAUAAAAGUGGAGGGGGCGA gave a self-cleavage of 0.06. With CCGCCUAACACUGCCAAUGCCGCUCCCAAGCCCGGAUAAAAGUGGAGGGGGCGC the self-cleavage was 0.05. CCGCCUAACACUGCCAAUGCCGCUCCCAAGCCCGGAUAAAAGUGGAGGGGGCGU showed a self-cleavage of 0.06. With CCGCCUAACACAGCCAAUGCCGCUCCCAAGCCCGGAUAAAAGUGGAGGGGGCGG the self-cleavage was 0.04. CCGCCUAACACCGCCAAUGCCGCUCCCAAGCCCGGAUAAAAGUGGAGGGGGCGG gave a self-cleavage of 0.04. Variant CCGCCUAACACGGCCAAUGCCGCUCCCAAGCCCGGAUAAAAGUGGAGGGGGCGG has a self-cleavage of 0.04. Variant CCGCCUAACACUGCCAAAGCCGCUCCCAAGCCCGGAUAAAAGUGGAGGGGGCGG has a self-cleavage of 0.06. Variant CCGCCUAACACUGCCAACGCCGCUCCCAAGCCCGGAUAAAAGUGGAGGGGGCGG has a self-cleavage of 0.14. Variant CCGCCUAACACUGCCAAGGCCGCUCCCAAGCCCGGAUAAAAGUGGAGGGGGCGG has a self-cleavage of 0.06. With CCGCCUAACACUGCCAAUGCCGCACCCAAGCCCGGAUAAAAGUGGAGGGGGCGG the self-cleavage was 0.03. CCGCCUAACACUGCCAAUGCCGCCCCCAAGCCCGGAUAAAAGUGGAGGGGGCGG showed a self-cleavage of 0.04. Work on CCGCCUAACACUGCCAAUGCCGCGCCCAAGCCCGGAUAAAAGUGGAGGGGGCGG yielded a self-cleavage of 0.01. Work on CCGCCUAACACUGCCAAUGCCGCUCCCAAGCCCGGAAAAAAGUGGAGGGGGCGG yielded a self-cleavage of 0.04. CCGCCUAACACUGCCAAUGCCGCUCCCAAGCCCGGACAAAAGUGGAGGGGGCGG showed a self-cleavage of 0.07. For CCGCCUAACACUGCCAAUGCCGCUCCCAAGCCCGGAGAAAAGUGGAGGGGGCGG, the self-cleavage was 0.05. CCGCCUAACACUGCCAAUGCCGCUCCCAAGCCCGGAUAAAAGAGGAGGGGGCGG showed a self-cleavage of 0.05. With CCGCCUAACACUGCCAAUGCCGCUCCCAAGCCCGGAUAAAAGCGGAGGGGGCGG the self-cleavage was 0.05. CCGCCUAACACUGCCAAUGCCGCUCCCAAGCCCGGAUAAAAGGGGAGGGGGCGG showed a self-cleavage of 0.06. For CCGCCUAACACUGCCAAUGCCGUUCCCAAGCCCGGAUAAAAGUGGAGGGGGCGG, the self-cleavage was 0.18. For CCGCCUAACACUGCCAAUGCCGUUCCCAAACCCGGAUAAAAGUGGAGGGGGCGG, the self-cleavage was 0.02. For CCGCCUAACACUGCCAAUGCCGUUCCCAACCCCGGAUAAAAGUGGAGGGGGCGG, the self-cleavage was 0.03. CCGCCUAACACUGCCAAUGCCGUUCCCAAUCCCGGAUAAAAGUGGAGGGGGCGG gave a self-cleavage of 0.02. CCGCCUAACACUGCCAAUGCCGUUCCCAAGCCCAGAUAAAAGUGGAGGGGGCGG gave a self-cleavage of 0.04. Variant CCGCCUAACACUGCCAAUGCCGUUCCCAAGCCCCGAUAAAAGUGGAGGGGGCGG has a self-cleavage of 0.04. In the case of CCGCCUAACACUGCCAAUGCCGUUCCCAAGCCCUGAUAAAAGUGGAGGGGGCGG, the self-cleavage is reported as 0.05. CCGCCUAACACUGCCAAUGCCGUUCCCAAGCCCGAAUAAAAGUGGAGGGGGCGG showed a self-cleavage of 0.04. In the case of CCGCCUAACACUGCCAAUGCCGUUCCCAAGCCCGCAUAAAAGUGGAGGGGGCGG, the self-cleavage is reported as 0.05. With CCGCCUAACACUGCCAAUGCCGUUCCCAAGCCCGUAUAAAAGUGGAGGGGGCGG the self-cleavage was 0.05. CCGCCUAACACUGCCAAUGCCGUUCCCAAGCCCGGAUAAAAAUGGAGGGGGCGG showed a self-cleavage of 0.05. For CCGCCUAACACUGCCAAUGCCGUUCCCAAGCCCGGAUAAAACUGGAGGGGGCGG, the self-cleavage was 0.03. Variant CCGCCUAACACUGCCAAUGCCGUUCCCAAGCCCGGAUAAAAUUGGAGGGGGCGG has a self-cleavage of 0.04. For CCGCCUAACACUGCCAAUGCCGUUCCCAAGCCCGGAUAAAAGUAGAGGGGGCGG, the self-cleavage was 0.04. In the case of CCGCCUAACACUGCCAAUGCCGUUCCCAAGCCCGGAUAAAAGUCGAGGGGGCGG, the self-cleavage is reported as 0.05. In the case of CCGCCUAACACUGCCAAUGCCGUUCCCAAGCCCGGAUAAAAGUUGAGGGGGCGG, the self-cleavage is reported as 0.06. Variant CCGCCUAACACUGCCAAUGCCGUUCCCAAGCCCGGAUAAAAGUGAAGGGGGCGG has a self-cleavage of 0.04. In the case of CCGCCUAACACUGCCAAUGCCGUUCCCAAGCCCGGAUAAAAGUGCAGGGGGCGG, the self-cleavage is reported as 0.03. With CCGCCUAACACUGCCAAUGCCGUUCCCAAGCCCGGAUAAAAGUGUAGGGGGCGG the self-cleavage was 0.03. CCGCCUAACACUGCCAAUGCCGUUCCCAAGCCCGGAUAAAAGUGGAAGGGGCGG showed a self-cleavage of 0.03. For CCGCCUAACACUGCCAAUGCCGUUCCCAAGCCCGGAUAAAAGUGGACGGGGCGG, the self-cleavage was 0.03. In the case of CCGCCUAACACUGCCAAUGCCGUUCCCAAGCCCGGAUAAAAGUGGAUGGGGCGG, the self-cleavage is reported as 0.04. Variant CCGCCUAACACUGCCAAUGCCGUUCCCAAGCCCGGAUAAAAGUGGAGAGGGCGG has a self-cleavage of 0.02. For CCGCCUAACACUGCCAAUGCCGUUCCCAAGCCCGGAUAAAAGUGGAGCGGGCGG, the self-cleavage was 0.03. With CCGCCUAACACUGCCAAUGCCGUUCCCAAGCCCGGAUAAAAGUGGAGUGGGCGG the self-cleavage was 0.03.

Source: the RNAGym collection of RNA variant scans (doi:10.1002/anie.201605470)
